Data: publication PMC3304489 (Biochemical Journal, 2012)

Test system: MALT1
Assay: Effect of buffer additives on MALT1 activity
Type: biochemical, human
Conditions: 50 mM Hepes, 100 mM NaCl, 0.9 M sodium citrate, pH 7.5, supplemented with additive (Figure 2C and results not shown)
Procedure, shortened: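 Recombinant human MALT1, expressed in E. coli and Ni-NTA purified, used as full-length (150 nM) and as His-tagged catalytic domain (residues 329–566, 4 μM). Each was assayed in 50 mM Hepes, 100 mM NaCl, 0.9 M sodium citrate (pH 7.5) with the indicated additives. Experiments were repeated three times, and mean ± S.E.M. is reported.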

| Structure (SMILES) | effect of buffer additive on the activity of MALT1 (in words) |
| --- | --- |
| O[C@@H](CS)[C@@H](O)CS (racemic) [DTT, dithiothreitol] | activity was enhanced |
| c1cnc2c(c1)ccc1cccnc12 [1,10-phenanthroline] | no substantial effect |
| [Ca+2].[Cl-].[Cl-] [CaCl2] | no substantial effect |
| O=C(O)CN(CCN(CC(=O)O)CC(=O)O)CC(=O)O [EDTA] | no substantial effect |
